# Screens deposited in PubChem by several laboratories.
# This is a sample that favours compounds with a hit; in the whole collection about 3.4% have one here.
# AHR act: activates the human aryl hydrocarbon receptor | P35869 | AHR-responsive luciferase reporter cells, luminescence | activation, % at 5 µM | 320,000 tested, 2.5% active; in the data active = activation above about 47%;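 note: 0% = vehicle wells and 100% = reference agonist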
# PolyA inhibitor: inhibitors of polyadenylation in S. cerevisiae; S. cerevisiae SKY197-pL101 polyadenylation reporter, beta-gal luminescence; efflux-impaired pdr1/pdr3 knockout yeast; score 100 = 6 SD above DMSO; activity score, % at 12 µM; 300,000 tested, 0.02% active; AID 1875;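 active = lowest replicate activity score at least 50, where 100 means six control SD above control mean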;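 note: yeast exposed to compound for 9 h at 30 °C; higher score means more reporter readthrough which indicates perturbed polyadenylation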
# Arr AP2 block: inhibitors of human beta-arrestin and AP2 interaction. inhibition, % at 10 µM. FITC-arrestin peptide / GST-AP2 beads, flow cytometry; AP2 beta2 appendage carries R879A mutation. 340,000 tested, 0.31% active;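 active = inhibition above a set limit, near 3 SD of compounds lacking own fluorescence, cut at about 54% in these data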;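 note: plate controls were DMSO wells for no effect and 5 µM unlabelled arrestin peptide for full effect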
#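 test system = AP2 appendage R879A on GSH beads | buffer or medium = PBS plus Tween 20 (0.05%) and BSA (0.1%) | incubation = 12 min plus 1 h, RT | detection = bead flow cytometry, FITC channel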
# UCH37 DUB inh: blocks the human deubiquitinase UCH37 | purified proteasome/UCH37, Ub-AMC cleavage fluorescence | inhibition, % (no concentration beside the values) | 330,000 tested, 0.33% active | AID 588478;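 active = mean inhibition over replicate wells above about 20%, limit read from the data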;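 note: 0% = compound-free wells with enzyme and 100% = wells lacking proteasome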
#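 Material: human UCH37 enzyme supplied as purified proteasome complex / Amount: 0.15 nM proteasome as dispensed / Buffer or medium: pH 7.4 Tris-HCl (50 mM) with ovalbumin, ATP-MgCl2, DTT / Times: preincubation 30 min, reaction 25 min, room temperature / Technique: AMC fluorescence from Ub-AMC cleavage, excitation 355 nm, emission 460 nm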
# A3G deaminase: blocks human APOBEC3G single-stranded DNA deamination; Q9HC16; recombinant A3G, ssDNA deamination FAM/TAMRA fluorescence; inhibition, % at 20 µM; 330,000 tested, 0.28% active;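 active = inhibition of at least 40% at 20 µM, with no more than 30% in the related APOBEC3A deaminase screen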;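 note: plate controls were DMSO wells with A3G for no effect and wells lacking A3G enzyme for full effect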
# Target sequence (Q9HC16 whole entry, looked up): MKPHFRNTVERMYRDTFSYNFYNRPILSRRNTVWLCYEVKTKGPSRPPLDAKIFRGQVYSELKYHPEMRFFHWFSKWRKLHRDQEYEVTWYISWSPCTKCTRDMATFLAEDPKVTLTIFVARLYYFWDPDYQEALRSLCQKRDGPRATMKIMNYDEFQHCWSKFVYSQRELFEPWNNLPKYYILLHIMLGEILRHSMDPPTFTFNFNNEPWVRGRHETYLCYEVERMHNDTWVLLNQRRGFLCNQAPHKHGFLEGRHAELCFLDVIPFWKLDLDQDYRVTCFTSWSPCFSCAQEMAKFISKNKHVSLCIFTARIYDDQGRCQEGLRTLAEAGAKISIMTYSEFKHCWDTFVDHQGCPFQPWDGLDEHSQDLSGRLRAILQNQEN
# APOBEC3A inh: inhibitors of human APOBEC3A DNA deaminase. 330,000 tested, 0.41% active. inhibition, % at 20 µM. P31941. AID 493011. recombinant A3A, FAM/TAMRA ssDNA deamination fluorescence;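 active = at least 40% inhibition at 20 µM here, with at most 30% in a related deaminase screen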;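 note: plate controls were A3A with DMSO for no effect and wells lacking A3A enzyme for full effect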
# A3G conf: APOBEC3G (human) deaminase inhibition, confirmed; shares compounds with A3G deaminase; recombinant A3G ssDNA deaminase, UDG/FAM-TAMRA fluorescence; inhibition, % at 20 µM; 890 tested, 72% active; AID 493152;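 active = inhibition reaching a set limit in any replicate at 20 µM, the limit being 80% of the first screen's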
# UDG A3G counter: E. coli UDG inhibition in APOBEC3G counter-screen. shares compounds with A3G deaminase. UDG counterscreen, FAM/TAMRA oligo fluorescence. inhibition, % at 20 µM. 710 tested, under 10 active. AID 504715;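 active = compounds giving 40% or more inhibition at 20 µM in any one of the three replicates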;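 note: plate controls were DMSO wells with UDG and oligo for no effect and DMSO wells lacking both for full effect; inhibitors lower the FAM signal released by uracil excision and alkaline cleavage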
# Target sequence (P12295 whole entry, looked up): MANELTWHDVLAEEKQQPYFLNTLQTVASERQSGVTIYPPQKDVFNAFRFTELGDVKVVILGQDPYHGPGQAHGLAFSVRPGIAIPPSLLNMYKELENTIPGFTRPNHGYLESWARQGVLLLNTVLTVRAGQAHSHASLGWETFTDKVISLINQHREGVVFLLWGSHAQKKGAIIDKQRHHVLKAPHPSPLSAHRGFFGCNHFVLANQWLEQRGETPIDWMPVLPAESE
# The depositor's hits bear a star; . = not tested or not shown.
SMILES,AHR act,PolyA inhibitor,Arr AP2 block,UCH37 DUB inh,A3G deaminase,APOBEC3A inh,A3G conf,UDG A3G counter
CCOc1ccc(C(=O)NC2=NCCS2)cc1,43,4,.,1,-3,-2,.,.
CC1CCN(C(=S)c2ccccc2O)CC1,16,2,0,4,49*,3,42*,2
Cc1cccc(C=Nn2c(-c3ccncc3)n[nH]c2=S)c1,.,.,.,5,.,.,.,.
CCC(C)N=C1SCC(C)(C=NO)S1 (stereo unspecified),.,.,.,2,.,.,.,.
NC(Cc1ccc(Cl)cc1)=NOC(=O)Cc1ccc([N+](=O)[O-])cc1,.,.,.,1,.,.,.,.
O=C(ON=Cc1ccc(N2CCCCC2)c([N+](=O)[O-])c1)c1ccc(Cl)cc1Cl,.,.,.,-2,.,.,.,.
Oc1cccc2cc3cccc(O)c3c(O)c12,-5,-15,2,.,55*,13,62*,-2
COc1cc(C(=O)Nc2ccc3c(c2)C(=O)c2ccccc2C3=O)cc(OC)c1OC,0,-2,4,2,.,.,.,.
Nc1cc(S(=O)(=O)Nc2ccccc2Cl)ccc1N1CCCCC1,3,.,36,3,49*,3,47*,2
CC(=O)/C(=N/Nc1ccccc1C)N1CCOCC1,11,20,-6,.,41*,0,36*,0
COc1ccc(C(=O)Oc2cc(C=NNS(=O)(=O)c3ccccc3)ccc2OC)cc1,.,.,.,2,.,.,.,.
O=C(NNC(=O)c1cccs1)c1ccc(F)cc1,-1,22,-21,2,4,-6,.,.
CC(C)CCn1c(=O)c2ccccc2n2c(=S)[nH]nc12,7,10,-5,5,46*,-5,86*,-4
COc1cccc(OCc2cc(/C=N/NC(=O)c3ccn[nH]3)ccc2OC)c1,63*,12,2,.,46*,1,1,.
O=S(=O)(c1ccc(N2CCN(CCO)CC2)nc1)N1CCCCC1,5,12,-2,5,42*,4,0,.
CC[n+]1c(/C=C/C=C/N(C(C)=O)c2ccccc2)sc2ccccc21,5,-7,-9,6,18,28,.,.
COc1ccccc1N1C(=O)c2ccccc2NC1c1ccncc1 (stereo unspecified),-1,7,3,-67,-5,-2,.,.
COc1cc(N=c2ssnc2Cl)c(OC)cc1Cl,15,-15,-3,7,67*,2,82*,-3
CCC(CC)C(=O)c1c[nH]c(C(=O)N2CCN(c3ccc(OC)cc3)CC2)c1,6,6,7,0,48*,-6,-2,-5
COC(=O)c1sc(NC(=O)CSc2nnnn2C)nc1C,8,-4,-18,3,56*,-1,-6,0
CC1(C)Cc2c(sc3ncn4c(=S)[nH]nc4c23)CO1,0,-9,-8,3,42*,0,74*,-3
CC(=NNc1ccc(S(=O)(=O)Nc2ccc(Cl)cc2)cc1[N+](=O)[O-])c1ccc(N2CCOCC2)cc1,.,.,.,7,.,.,.,.
Cc1ccc2c(c1)-c1c(ssc1=S)C(C)(C)N2C(=O)c1ccco1,2,-8,-3,7,42*,0,55*,-4
Cc1ccc(Cn2c(=S)[nH]c3ccc(N4CCOCC4)cc3c2=O)o1,0,-6,9,-55,59*,10,76*,.
CCOc1ccc(C(=S)NC2CCCCC2)cc1OC,5,-9,20,3,58*,-2,50*,4
SMILES,AHR act,PolyA inhibitor,Arr AP2 block,UCH37 DUB inh,A3G deaminase,APOBEC3A inh,A3G conf,UDG A3G counter
Cc1[nH]c(=S)c(C#N)c2c1CCCC2,4,18,-15,7,50*,-5,83*,-2
COc1ccccc1NS(=O)(=O)c1cc(N)ccc1N1CCCCC1,-1,8,8,1,49*,5,62*,0
CCn1nc(C)c(CNC(=O)C2CCC(=O)N(CCc3ccc(Cl)cc3)C2)c1C (stereo unspecified),-1,-7,-9,3,44*,6,-1,.
CCCCn1c(-c2ccc([N+](=O)[O-])cc2)n[nH]c1=S,3,-2,-9,1,48*,-17,76*,2
CCn1c(CSc2nc3ccccc3s2)n[nH]c1=S,17,3,-22,5,47*,0,59*,-3
CC(=NNC(=O)COc1ccccc1[N+](=O)[O-])c1cccs1,.,.,.,4,.,.,.,.
CC(=O)NC(=S)NNC(=O)C(c1ccccc1)c1ccccc1,1,-17,-9,-2,46*,2,41*,-4
O=C(CSC(=O)c1ccccc1)Nc1ccccc1F,-1,.,6,7,41*,1,37*,-3
N#Cc1cc(-c2ccccc2)nc(NN)n1,11,-17,34,8,-5,1,.,.
COC(=O)NN=Cc1cccs1,.,.,.,4,.,.,.,.
Cc1cc(NC(=O)CCCC(=O)NCc2ccccc2)no1,0,-12,3,1,44*,0,0,.
O=[N+]([O-])c1ccc(/C=N/n2c(-c3cccnc3)n[nH]c2=S)cc1,4,-1,-38,.,63*,-6,62*,-3
CC(=NNC(=O)CSc1nc(C)cc(C)n1)c1cccc([N+](=O)[O-])c1,.,.,.,-1,.,.,.,.
Cc1occc1C(=O)NN=Cc1cccnc1,.,.,.,1,.,.,.,.
Cc1cc(C(=O)NN=Cc2cc(C(C)(C)C)ccc2O)n[nH]1,.,.,.,-14,.,.,.,.
Cc1occc1C(=O)NN=C/C=C\c1ccccc1[N+](=O)[O-],.,.,.,5,.,.,.,.
C[C@H](O)[C@H](O)[C@H]1CNc2nc(N)[nH]c(=O)c2N1,1,4,0,-213,41*,2,34*,.
O=[N+]([O-])c1ccc(N2CCN(C(=S)c3cccc([N+](=O)[O-])c3)CC2)cc1,-3,7,-6,6,66*,1,70*,-2
N#CCC(=O)NN=Cc1ccccc1OC/C=C/c1ccccc1,.,.,.,1,.,.,.,.
COc1ccc(OC)c(Nc2cc3ccccc3c(=O)[nH]2)c1,21,-1,11,-2,-10,-3,.,.
COc1ccc(C=NNC(=O)c2nn(-c3ccc(C)c(C)c3)c(=O)c3ccccc23)cc1,.,.,.,-3,.,.,.,.
